CHT inh = inhibitors of human choline transporter CHT; B-score at 10 µM; Q9GZV3; CHT-expressing cells, membrane potential dye, choline response; hits give low values; 310,000 tested, 0.86% active;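 active means B-score over 3 SD under the library average, and starting fluorescence ratio not unusually high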;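 further: choline stimulus applied at its EC90 after an EC20 pre-addition; B-score computed on integrated fluorescence ratio after choline addition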
Target sequence (Q9GZV3 whole entry, looked up): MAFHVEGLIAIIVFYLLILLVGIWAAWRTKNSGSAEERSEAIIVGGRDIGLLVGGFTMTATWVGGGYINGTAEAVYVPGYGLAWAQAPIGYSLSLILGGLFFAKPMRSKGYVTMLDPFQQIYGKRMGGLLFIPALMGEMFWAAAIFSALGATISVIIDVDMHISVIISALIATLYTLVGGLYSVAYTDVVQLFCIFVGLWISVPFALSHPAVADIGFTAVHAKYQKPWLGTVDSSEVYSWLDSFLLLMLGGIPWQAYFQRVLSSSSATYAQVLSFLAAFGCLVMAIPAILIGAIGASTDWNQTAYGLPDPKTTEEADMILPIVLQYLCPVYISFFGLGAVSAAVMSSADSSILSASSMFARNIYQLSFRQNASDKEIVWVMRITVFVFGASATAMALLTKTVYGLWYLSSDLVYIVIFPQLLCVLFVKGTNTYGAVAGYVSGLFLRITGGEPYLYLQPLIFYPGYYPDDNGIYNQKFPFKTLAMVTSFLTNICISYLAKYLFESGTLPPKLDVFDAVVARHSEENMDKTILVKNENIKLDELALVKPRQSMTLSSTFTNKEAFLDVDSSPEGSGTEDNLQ
TMEM16A inh = mouse TMEM16A channel inhibition, primary screen; normalized B-score (activity score, 25-100; higher = stronger inhibition) at 10 µM; HEK293 TMEM16A/YFP iodide influx fluorescence, ionomycin; 310,000 tested, 1.2% active; Q8BHY3;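 active means ratio plate-corrected score three or more library SD toward inhibition, starting fluorescence score within five deviations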;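 further: score derived from kinetic fluorescence span divided by baseline fluorescence per well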
IMP-1 inhibitor = blocks Pseudomonas aeruginosa IMP-1 metallo-beta-lactamase; purified IMP-1, nitrocefin hydrolysis, epi-absorbance fluorescence; 290,000 tested, 0.45% active; inhibition, % at 5.6 µM;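 active means inhibition above the mean plus 3 SD of all compounds in the same screening run, cut at about 4.5% in these data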;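 further: 0% = IMP-1 with DMSO and 100% = DMSO wells lacking enzyme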
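Assay system: purified recombinant IMP-1 beta-lactamase. Input: IMP-1 0.2 nM before substrate addition. Buffer or medium: Zinc- and detergent-supplemented HEPES buffer, pH 7.1. Schedule: 25 °C, 15 min preincubation, 25 min reaction. Signal: Epi-absorbance fluorescence, 480 nm excitation, 530 nm emission. Evaluation: percent inhibition from optical density relative to buffer-blank wells.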
CHT allo act = allosteric activators of human choline transporter CHT | Q9GZV3 | CHT-expressing cells, membrane potential dye, choline EC20; hits give high values; LV-AA mutant CHT in HEK293 cells | B-score at 10 µM | 310,000 tested, 0.49% active;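 active means initial fluorescence not abnormally high and integrated response B-score, plate-corrected, over 3 SD above library mean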
ANO1 activ = mouse TMEM16A channel activation, primary screen; HEK293 TMEM16A/YFP-H148Q/I152L, iodide quench fluorescence; hits give low values; AID 623877; Q8BHY3; B-score at 10 µM; 340,000 tested, 0.3% active;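 active means fluorescence-ratio B-score plate-corrected deviation score at least 3 library SD below zero, with starting fluorescence score within 5 deviations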;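 further: channel opened by trigger with iodide after compound preincubation; score built on the fluorescence ratio of max minus min over baseline; more negative score means more quench and so TMEM16A activation or potentiation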
VIM-2 inhibitor = blocks Pseudomonas aeruginosa VIM-2 metallo-beta-lactamase | purified VIM-2, nitrocefin hydrolysis, epi-absorbance fluorescence | inhibition, % at 5.6 µM | 290,000 tested, 0.89% active | AID 1527;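 active means inhibition above the mean of all tested compounds plus 3 SD, cutoff set per screening run, cut at about 7.5% in these data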;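 further: red hydrolysis product quenches plate fluorescence so inhibitors raise well fluorescence; 0% = enzyme with DMSO and 100% = DMSO without enzyme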
* = called active by the depositor; i = inactive; x = no result shown. A selection: hits, their analogues and other compounds. The true share with any hit is near 3.4%.

SMILES | CHT inh | TMEM16A inh | IMP-1 inhibitor | CHT allo act | ANO1 activ | VIM-2 inhibitor
Cc1ccc(-c2nnc3c4ccccc4c(C)nn23)cc1NC(=O)c1ccco1 | x | x | -6.0 | x | x | 1.4
CSc1nnc(-c2ccc(NC(N)=S)cc2)o1 | i | i | 4.6* | i | i | 1.2
Cc1cccc(CSC(Nc2ccc(F)cc2)=C(C#N)C#N)c1 | i | 100* | -0.1 | i | i | -1.6
O=C(CN1CCC(n2cnc3cc(F)ccc32)CC1)Nc1ccccc1Br | i | i | -2.0 | i | i | 9.8*
O=C(Nc1ccc(NS(=O)(=O)c2ccccc2)c(Cl)c1)c1ccccc1 | x | x | x | x | i | x
Cc1ccc(NC(=O)CCc2c(C)nc3ncnn3c2C)nc1 | i | i | 5.2* | i | i | 1.4
O=S(=O)(NCC1(N2CCOCC2)CCCCC1)c1ccc(Cl)cc1C(F)(F)F | i | i | -2.1 | i | -18* | -2.8
Cc1ccc(C)c(N2CCN(C(=O)C3CCCN(c4ncnc5c4nc4n5CCCCC4)C3)CC2)c1 (stereo unspecified) | -7.44* | i | -1.1 | i | i | -0.4
COc1ccc(CC(=O)Nc2ccccc2N2CCOCC2)cc1OC | i | i | -3.9 | i | i | -1.3
COc1ccccc1CN(C)CC(=O)Nc1cccc2ccccc12 | i | i | -4.6 | i | i | -3.8
Nn1cc(-c2ccccc2)nc1SCC(=O)NCC1CCCO1 (stereo unspecified) | i | i | -3.0 | i | -20.5* | -1.9
N#CC(C#N)=Cc1cccn1-c1ccc(S(N)(=O)=O)cc1 | i | i | -2.8 | i | -6.14* | -2.9
CCCn1c(/C=C/c2cc[n+](C)cc2)nc2ccccc21 | i | i | -2.9 | i | i | -1.5
O=c1nc(Nc2ccc([N+](=O)[O-])cc2)[nH]c(=O)[nH]1 | i | i | -3.1 | i | i | -6.2
Cc1ccc(C)n1-n1cnc2sc(-c3ccccc3)cc2c1=O | i | i | -3.1 | i | i | -3.2
Cc1ccc(C2CC(=O)c3cnc(N4CCN(c5ccccc5)CC4)nc3C2)cc1 (stereo unspecified) | i | i | -2.6 | i | i | -3.9
FC(F)(F)c1cccc(Nc2cc(-c3ccccc3)nc3ncnn23)c1 | i | i | -3.1 | i | i | -3.1
CC(C)C(=O)N1CCN(c2ccc(NC(=O)c3ccc4c(c3)OCCO4)cc2Cl)CC1 | i | 100* | -0.8 | i | i | -0.5
Cc1cccc(N2Cc3ccc(Br)cc3C2)c1 | i | i | x | i | i | x
Cn1c2ccccc2c2nnc(SCC(=O)NC3CCCC3)nc21 | i | i | -2.2 | i | i | 9.2*
CC(=O)NCCOc1nc(N2CCCCC2)nc(N2CCCCC2)n1 | i | i | -2.5 | i | -7.01* | -3.7
Cc1ccc(C)c2nc3sc(C(=O)O)cc3cc12 | i | i | -3.6 | i | i | 9.6*
CCN(CC)Cc1cc2ccccc2c2c1COC2 | i | 25* | -2.0 | i | i | -1.1
S=C1NC2(CCCCC2)NN1c1ccccc1 | i | i | -3.1 | i | -5.02* | -3.1
O=C(c1cc2c(s1)CCCC2)N1CCN(S(=O)(=O)c2ccccc2)CC1 | i | i | x | i | i | x
SMILES | CHT inh | TMEM16A inh | IMP-1 inhibitor | CHT allo act | ANO1 activ | VIM-2 inhibitor
Cc1cc(-c2ccc(S(=O)(=O)N3CCN(c4cccc(C)c4C)CC3)s2)on1 | i | i | 2.2 | i | i | 2.0
Cc1ccc[n+](CC(=O)Nc2ccc(Cl)c([N+](=O)[O-])c2)c1 | i | i | -1.1 | i | i | 8.9*
Cc1nc(C)n(C(Oc2ccc(Cl)cc2Cl)C(=O)C(C)(C)C)n1 (stereo unspecified) | i | i | x | i | i | x
CC(C)NC(=O)C(C)N1CCN(S(=O)(=O)c2ccc3ccccc3c2)CC1 (stereo unspecified) | i | i | -0.1 | i | i | -0.7
Cc1ccc(CNC(=O)COc2ccc(C(=O)c3ccc(F)cc3)cc2)cc1 | i | i | -5.6 | i | i | -2.1
COc1ccc(Nc2cc(C)nc3c(C)cccc23)cc1OC | i | i | -1.9 | i | i | 10.2*

Source: PubChem BioAssay (several laboratories)
